# Measurements collected from several papers.
# Target: Serine/threonine-protein kinase ULK1 (ULK1, Homo sapiens, UniProt O75385)
# One construct used (O75385 1-1050): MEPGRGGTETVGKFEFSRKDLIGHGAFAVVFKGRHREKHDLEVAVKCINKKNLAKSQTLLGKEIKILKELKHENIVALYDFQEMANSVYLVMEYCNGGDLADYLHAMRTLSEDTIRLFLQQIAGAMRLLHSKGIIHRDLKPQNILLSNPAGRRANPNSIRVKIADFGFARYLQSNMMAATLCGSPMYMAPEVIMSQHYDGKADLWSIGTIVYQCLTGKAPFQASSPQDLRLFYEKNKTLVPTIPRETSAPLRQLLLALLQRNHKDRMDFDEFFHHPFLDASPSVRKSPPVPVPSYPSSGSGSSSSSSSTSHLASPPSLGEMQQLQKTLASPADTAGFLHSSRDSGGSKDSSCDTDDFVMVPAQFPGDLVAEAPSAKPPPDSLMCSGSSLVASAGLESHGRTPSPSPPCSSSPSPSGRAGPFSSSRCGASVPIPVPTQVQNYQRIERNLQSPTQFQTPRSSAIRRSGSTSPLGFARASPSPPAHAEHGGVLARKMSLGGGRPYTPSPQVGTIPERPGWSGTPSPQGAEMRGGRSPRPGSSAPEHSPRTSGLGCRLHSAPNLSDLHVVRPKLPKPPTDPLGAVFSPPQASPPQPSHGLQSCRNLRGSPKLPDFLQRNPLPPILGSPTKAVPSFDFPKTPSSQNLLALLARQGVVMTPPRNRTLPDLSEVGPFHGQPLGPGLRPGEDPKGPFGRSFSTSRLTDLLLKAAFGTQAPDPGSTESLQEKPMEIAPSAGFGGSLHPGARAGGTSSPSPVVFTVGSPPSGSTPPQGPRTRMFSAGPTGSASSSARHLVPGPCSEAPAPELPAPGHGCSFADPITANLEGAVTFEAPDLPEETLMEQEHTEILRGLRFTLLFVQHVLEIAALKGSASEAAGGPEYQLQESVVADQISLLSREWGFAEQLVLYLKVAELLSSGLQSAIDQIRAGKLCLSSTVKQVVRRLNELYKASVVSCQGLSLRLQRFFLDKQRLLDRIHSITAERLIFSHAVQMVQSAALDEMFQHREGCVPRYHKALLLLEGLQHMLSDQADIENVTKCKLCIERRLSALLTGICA
Structure (SMILES),assay,setting,endpoint,result
CN1CC(Oc2cnc(C#N)cc2-c2ccn3nc(NC(=O)C4CC4)cc3c2)C1,"enzyme activity, inhibitor",1 µM,inhibition,-1%
Nc1ncnc2occ(-c3ccc(NC(=O)Nc4cc(C(F)(F)F)ccc4F)cc3)c12,"cell-free assay, inhibitor",20 µM,remaining signal,48%
O=C(NCc1ncc(C(F)(F)F)cc1Cl)c1ccc2c(c1)C1(CCS(=O)(=O)CC1)[C@@H](C1CC1)N2S(=O)(=O)c1ccc(F)cc1,"cell-free assay, competition with immobilised ligand",1 µM,remaining binding,80%
COc1cc(/C=C/C(=O)CC(=O)/C=C/c2ccc(O)c(OC)c2)ccc1O,"enzyme activity, inhibitor",1 µM,activity vs control,88%
FC(F)(F)Oc1cccc(-c2cnc3ccc(-c4ccncc4)nn23)c1,"enzyme activity, inhibitor, radiometric",1 µM,activity vs control,114%
Cc1nn(CC(F)(F)F)cc1Nc1ncc(C2CC2)c(NCCCNC(=O)C2CCC2)n1,"enzyme activity, inhibitor, radiometric",1 µM,remaining activity,58%
Cc1c(C(=O)O)cc(-c2ccc(C3CCNCC3)cc2)c2ccc(-c3ccc(C(F)(F)F)cc3)cc12,"binding, competition with immobilised ligand",1 µM,remaining binding,100%
O=C(NCCCNc1ccnc(Nc2cccc(NC(=O)N3CCCC3)c2)n1)C1CCC1,"enzyme activity, inhibitor, radiometric",1 µM,remaining activity,75%
O=C1Nc2ccc(Cl)cc2C1=Cc1cc(Cl)c(O)c(Cl)c1,cell-free assay,0.5 µM,remaining signal,95%
Cc1nn(CC(F)(F)F)cc1Nc1nccc(NCCCNC(=O)C2CCC2)n1,"enzyme activity, inhibitor, radiometric",1 µM,remaining activity,96%
COc1ccc(COc2ccc(Cc3cnc(N)nc3N)cc2OC)cc1,cell-free assay,0.5 µM,remaining signal,99.7%
Cc1nn(CC(F)(F)F)cc1Nc1ncc(Br)c(NCCCNC(=O)C2CCC2)n1,"enzyme activity, inhibitor, radiometric",1 µM,remaining activity,3%
C[S+]([O-])c1ccc(-c2nc(-c3ccncc3)c(-c3ccc(F)cc3)[nH]2)cc1 (stereo not shown),cell-free assay,0.5 µM,remaining signal,89.3%
NS(=O)(=O)c1cc(NC(=O)C2(c3ccccc3Cl)CC2)ccc1Oc1cccc(Cl)c1,"cell-free assay, competition with immobilised ligand",1 µM,remaining binding,89%
Cc1cc(NC(=O)c2cccc3cc(-c4cccc5[nH]nc(N)c45)ccc23)ccc1F,"enzyme activity, inhibitor",0.1 µM,activity vs control,95%
Cc1nn(CC(F)(F)F)cc1Nc1nccc(NCCc2cnc[nH]2)n1,"enzyme activity, inhibitor, radiometric",1 µM,remaining activity,88%
C[C@@H](c1cccc(C#N)c1)n1cc(Cl)cc(C(N)=O)c1=N,"cell-free assay, competition with immobilised ligand",1 µM,remaining binding,72%
O=C(NCCCNc1nc(Nc2cccc(NC(=O)N3CCCC3)c2)ncc1Br)C1CCC1,"enzyme activity, inhibitor, radiometric",1 µM,remaining activity,2%
N#Cc1ccc(Nc2ccc3[nH]c(=O)[nH]c3c2)c(Cl)c1,"cell-free assay, competition with immobilised ligand",1 µM,remaining binding,81%
Brc1cnc(Nc2cccc(CN3CCOCC3)c2)nc1NCCc1c[nH]cn1,"enzyme activity, inhibitor, radiometric",1 µM,remaining activity,3%
CCOCCn1cc(C(=O)Nc2ccc(-n3nc(-c4cccnc4)cc3C(F)(F)F)cn2)ccc1=O,"cell-free assay, competition with immobilised ligand",1 µM,remaining binding,76%
CCCCNc1ncc2c(-c3ccc(F)cc3)nn(C[C@H]3CC[C@H](N)CC3)c2n1,"target engagement in cells, inhibitor, chemoproteomics",20 mM,inhibition,3.7%
